Results on 16 compounds are retold here after ChEMBL document CHEMBL1649362, “Cytotoxic triterpenoids from Maytenus retusa” (J Nat Prod, 2010).

The inhibition is the percentage by which the read-out fell short of the control. Read a high inhibition as a strong effect. For orientation: IC50 means the concentration that inhibits the measured activity by half.

For assay [1], the system named is HL-60. Put plainly: Cytotoxicity against human HL60 cells at 1 uM after 48 hrs by MTT assay. The assay is classed as functional. To be noted: HL-60, 48 h. The essentials: (§1)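 HL60 cells (ATCC) grown in RPMI with 10% FBS and seeded at 10 000 cells/well. After 48 h exposure, MTT added (0.5 mg/mL final) for 3 h at 37 °C. Formazan dissolved in SDS-HCl (20% SDS, 0.02 M HCl) and read at 570 nm. IC50 obtained by nonlinear regression.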

Assay [2] concerns HL-60. Put plainly: Cytotoxicity against human HL60 cells at 10 uM after 48 hrs by MTT assay. The assay is classed as functional. The conditions noted are these: HL-60, 48 h. The procedure, abridged:
as §1
For orientation: Tetrazolium assays rely on reduction of a dye to a coloured formazan, in cell work by metabolically active cells.

The test system of assay [3] is HL-60. Put plainly: Cytotoxicity against human HL60 cells at 30 uM after 48 hrs by MTT assay. The assay is classed as functional. The conditions noted are these: HL-60, 48 h. The essentials: as §1
Assay [4] concerns MCF7. Put plainly: Cytotoxicity against human MCF7 cells at 1 uM after 48 hrs by MTT assay. The conditions noted are these: MCF7, 48 h. Format: functional. The essentials:
(§2)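 MCF-7 cells (ATCC) maintained in DMEM with 10% FBS and plated at 10 000 cells/well. MTT (0.5 mg/mL final) then incubated 3 h at 37 °C. Formazan solubilized in 20% SDS/0.02 M HCl and absorbance read at 570 nm. IC50 from nonlinear regression.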

Assay [5] has as its system MCF7. Put plainly: Cytotoxicity against human MCF7 cells at 10 uM after 48 hrs by MTT assay. The assay is classed as functional. To be noted: MCF7, 48 h. The essentials:
as §2

Assay [6] concerns MCF7. Put plainly: Cytotoxicity against human MCF7 cells at 30 uM after 48 hrs by MTT assay. Format: functional. To be noted: MCF7, 48 h. The procedure, abridged: as §2
Assay [7] relates to HL-60. Put plainly: Cytotoxicity against human HL60 cells after 48 hrs by MTT assay. The assay is classed as functional, cell-based. The conditions noted are these: HL-60, 48 h. The procedure, abridged: as §1
The test system of assay [8] is MCF7. Put plainly: Cytotoxicity against human MCF7 cells after 48 hrs by MTT assay. The assay is classed as functional, cell-based. The conditions noted are these: MCF7, 48 h. The procedure, abridged:
as §2

Counter-ions that a name gives are not always drawn.

Consider `CC1=C2C3C(=O)C=C4C(=CC(=O)C(O)=C4C)[C@]3(C)CC[C@@]2(C)[C@@H]2C[C@@H](C)C(=O)C[C@]2(C)C1` (some centres undefined), for which the inhibition at 1 µM in the assay with HL-60 [1] is 0%; in the assay with MCF7 [4] it was 9%. Further, the inhibition at 10 µM in the assay on HL-60 [2] stood at 0%; in the assay with MCF7 [5], 11%. Further, the inhibition at 30 µM turned out to be 51% in the assay on HL-60 [3] and 5% with MCF7 [6].

`COc1c(O)cc2c(c1C(=O)O)C(=O)C=C1[C@@]2(C)CC[C@@]2(C)[C@@H]3C[C@@H](C)C(=O)C[C@]3(C)CC[C@]12C`: the inhibition at 1 µM with HL-60 [1] is 78%; in the assay with MCF7 [4], 15%. The results for the inhibition at 10 µM with HL-60 [2] and in the assay with MCF7 [5] were 57% and 17%, respectively. Also, the inhibition at 30 µM with HL-60 [3] is 59%; with MCF7 [6], 11%.

Take `COC(=O)[C@]1(C)CC[C@]2(C)CC[C@]3(C)C4CC(=O)c5cc(O)c(O)cc5[C@]4(C)CC[C@@]3(C)[C@@H]2C1` (some centres undefined): the inhibition at 1 µM in the assay on HL-60 [1] is 35%; in the assay on MCF7 [4] it was 4%. Further, the values for the inhibition at 10 µM in the assay on HL-60 [2] and in the assay on MCF7 [5] were 64% and 0%, respectively. Further, the inhibition at 30 µM in the assay on HL-60 [3] is 65%; in the assay with MCF7 [6], 44%.

As for `CC1=C(O)C(=O)C=C2C1=CC=C1[C@@]2(C)CC[C@@]2(C)[C@@H]3C[C@@](C)(O)C(=O)C[C@]3(C)CC[C@]12C`, the IC50 in the assay on HL-60 [7] was 200 nM; in the assay on MCF7 [8] it was 1400 nM. Further, the inhibition at 1 µM in the assay with HL-60 [1] is 80%; with MCF7 [4], 21%. The inhibition at 10 µM in the assay with HL-60 [2] turned out to be 89%; with MCF7 [5] it was 100%. The inhibition at 30 µM in the assay on HL-60 [3] was determined as 90%; in the assay on MCF7 [6], 100%.

For `Cc1c(O)c(O)cc2c1C(=O)C=C1[C@@]2(C)CC[C@@]2(C)[C@@H]3C[C@@H](C)C(=O)C[C@]3(C)CC[C@]12C` [6-OXOTINGENOL], the inhibition at 1 µM came to 45% in the assay with HL-60 [1] and 10% in the assay on MCF7 [4]. Moreover, the inhibition at 10 µM in the assay on HL-60 [2] is 85%; in the assay with MCF7 [5] it was 8%. Besides, the figures for the inhibition at 30 µM with HL-60 [3] and with MCF7 [6] were 100% and 17%, respectively.

For the compound `CC1=C(O)C(=O)C=C2C1=CC=C1[C@@]2(C)CC[C@@]2(C)[C@@H]3C[C@](C)(O)C(=O)C[C@]3(C)CC[C@]12C` [20ALPHA-HYDROXYTINGENONE], the IC50 in the assay with HL-60 [7] stood at 400 nM; with MCF7 [8] it was 4700 nM. Moreover, the inhibition at 1 µM was 25% with HL-60 [1] and 14% with MCF7 [4]. The values for the inhibition at 10 µM in the assay with HL-60 [2] and in the assay on MCF7 [5] were 100% and 85%, respectively. In addition, the inhibition at 30 µM turned out to be 87% with HL-60 [3] and 100% with MCF7 [6].

In the case of `COC(=O)[C@@]1(C)C[C@@H]2[C@@](C)(CC[C@]3(C)C4=CC=C5C(=CC(=O)C(O)=C5C)[C@]4(C)CC[C@@]23C)CC1=O` [21-OXOPRISTIMERINE], the figures for the IC50 in the assay with HL-60 [7] and in the assay on MCF7 [8] were 1400 nM and 10000 nM, respectively. Besides, the inhibition at 1 µM in the assay with HL-60 [1] and with MCF7 [4] was 0% each time. For the same compound, the figures for the inhibition at 10 µM in the assay on HL-60 [2] and in the assay on MCF7 [5] were 88% and 32%, respectively. The figures for the inhibition at 30 µM in the assay on HL-60 [3] and with MCF7 [6] were 100% and 91%, respectively.

For `CC1=C(O)C(=O)C=C2C1=CC(=O)[C@@H]1[C@@]2(C)CC[C@@]2(C)[C@@H]3C[C@@H](C)C(=O)C[C@]3(C)CC[C@]12C` [AMAZOQUINONE], the inhibition at 1 µM was found to be 66% in the assay on HL-60 [1] and 10% in the assay with MCF7 [4]. Besides, the results for the inhibition at 10 µM in the assay on HL-60 [2] and with MCF7 [5] were 61% and 16%, respectively. Further, the inhibition at 30 µM in the assay on HL-60 [3] was found to be 100%; in the assay on MCF7 [6], 18%.

As for `COC(=O)[C@@]1(C)C[C@@H]2[C@@](C)(CC[C@]3(C)C4CC(=O)c5c(cc(O)c(O)c5C)[C@]4(C)CC[C@@]23C)CC1=O` (some centres undefined) [BLEPHARODOL], the inhibition at 1 µM came out at 69% in the assay with HL-60 [1] and 15% with MCF7 [4]. Further, the inhibition at 10 µM with HL-60 [2] was determined as 79%; in the assay on MCF7 [5], 8%. Also, the inhibition at 30 µM is 100% in the assay on HL-60 [3] and 7% in the assay on MCF7 [6].

For `CC1=C(O)C(=O)CC2[C@]3(C)CC[C@@]4(C)[C@@H]5C[C@](C)(C(=O)O)CC[C@]5(C)CC[C@]4(C)C3CC[C@]12C=O` (some centres undefined) [CANGORONINE], the inhibition at 1 µM was found to be 40% in the assay with HL-60 [1] and 16% in the assay on MCF7 [4]. The inhibition at 10 µM with HL-60 [2] stood at 48%; with MCF7 [5] it was 9%. The values for the inhibition at 30 µM in the assay with HL-60 [3] and in the assay with MCF7 [6] were 60% and 15%, respectively.

Consider `COC(=O)[C@]1(C)CC[C@]2(C)CC[C@]3(C)C4C(=O)C=C5C(=CC(=O)C(O)=C5C)[C@]4(C)CC[C@@]3(C)C2C1` (some centres undefined) [DISPERMOQUINONE], for which the IC50 with HL-60 [7] was 1700 nM; in the assay on MCF7 [8] it was > 30000 nM. In addition, the figures for the inhibition at 1 µM in the assay with HL-60 [1] and in the assay with MCF7 [4] were 0% and 9%, respectively. The inhibition at 10 µM with HL-60 [2] was 100%; with MCF7 [5], 25%. Also, the inhibition at 30 µM in the assay with HL-60 [3] is 100%; in the assay with MCF7 [6], 60%.

Take `COc1cccc2c1C(=O)c1c(O)c3c(c(O)c1C2=O)C[C@@](O)(C(=O)CO)C[C@@H]3O[C@H]1C[C@H](N)[C@H](O)[C@H](C)O1` [DOXORUBICIN HYDROCHLORIDE]: the IC50 with HL-60 [7] is 100 nM; in the assay on MCF7 [8] it was > 10000 nM. In addition, the inhibition at 1 µM with HL-60 [1] stood at 100%; in the assay on MCF7 [4], 69%. Also, the inhibition at 10 µM in the assay with HL-60 [2] was 89%; in the assay on MCF7 [5], 76%. Further, the inhibition at 30 µM with HL-60 [3] was 100%; with MCF7 [6], 98%.

`COC(=O)[C@@]1(C)C[C@@H]2[C@@](C)(CC[C@]3(C)C4CC(=O)c5c(cc(O)c(O)c5C=O)[C@]4(C)CC[C@@]23C)CC1=O` (some centres undefined) [MACROCARPIN A]: the figures for the IC50 in the assay on HL-60 [7] and in the assay on MCF7 [8] were 1700 nM and > 30000 nM, respectively. For the same compound, the inhibition at 1 µM was determined as 0% in the assay with HL-60 [1] and 14% in the assay on MCF7 [4]. Also, the inhibition at 10 µM in the assay on HL-60 [2] is 100%; in the assay on MCF7 [5] it was 25%. Further, the inhibition at 30 µM amounted to 100% with HL-60 [3] and 36% with MCF7 [6].

Turning to `COC(=O)[C@]1(C)CC[C@]2(C)CC[C@]3(C)C4=CC=C5C(=CC(=O)C(O)=C5C)[C@]4(C)CC[C@@]3(C)[C@@H]2C1` [PRISTIMERIN], the values for the IC50 in the assay on HL-60 [7] and with MCF7 [8] were 200 nM and 400 nM, respectively. In addition, the inhibition at 1 µM worked out at 96% in the assay with HL-60 [1] and 42% with MCF7 [4]. Also, the inhibition at 10 µM in the assay with HL-60 [2] and in the assay on MCF7 [5] was 100% in each case. Also, the inhibition at 30 µM in the assay on HL-60 [3] and in the assay with MCF7 [6] was 100% each time.

For the compound `CC1=C(O)C(=O)C=C2C1=CC=C1[C@@]2(C)CC[C@@]2(C)[C@@H]3C[C@@H](C)C(=O)[C@@H](O)[C@]3(C)CC[C@]12C` [TINGENIN B], the results for the IC50 with HL-60 [7] and in the assay with MCF7 [8] were 700 nM and 4400 nM, respectively. In addition, the inhibition at 1 µM in the assay with HL-60 [1] was 55%; in the assay with MCF7 [4], 16%. In addition, the inhibition at 10 µM came out at 82% in the assay with HL-60 [2] and 96% in the assay on MCF7 [5]. Moreover, the figures for the inhibition at 30 µM with HL-60 [3] and in the assay on MCF7 [6] were 88% and 100%, respectively.

In the case of `CC1=C(O)C(=O)C=C2C1=CC=C1[C@@]2(C)CC[C@@]2(C)[C@@H]3C[C@@H](C)C(=O)C[C@]3(C)CC[C@]12C` [TINGENONE], the IC50 in the assay on HL-60 [7] is 500 nM; with MCF7 [8], 3000 nM. For the same compound, the inhibition at 1 µM stood at 46% in the assay with HL-60 [1] and 17% in the assay with MCF7 [4]. Also, the inhibition at 10 µM was found to be 100% with HL-60 [2] and 97% in the assay on MCF7 [5]. Moreover, the inhibition at 30 µM was determined as 96% in the assay with HL-60 [3] and 100% with MCF7 [6].
